Active and inactive are the calls of the source. No cut-off for these calls is given here.
Columns and labels:
Mus musculus [1] = assay: Antiseptic activity in Balb/c mouse model of Escherichia coli K1 infection-induced sepsis assessed as reduction in bacterial count in liver at 1 mg/kg, ip pretreated for 1 hr followed by Escherichia coli K1 infection measured after 12 hrs; type: functional, organism-based
Method in brief: (§1)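 Pretreatment was 1 mg·kg−1 i.p. 1 h before i.p. E. coli K1 (1 × 10^6 CFU per mouse) in BALB/c mice. At 12 h, lungs, liver and kidneys were homogenized in PBS and diluted 1:1000. 10 μL was plated on LB agar, incubated 24 h at 37 °C, and colonies counted.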

Mus musculus [2] = assay: Antiinflammatory activity in Balb/c mouse model of LPS-induced endotoxemia assessed as increase in serum IL10 level at 1 mg/kg, ip pretreated for 1 hr followed by LPS-challenge measured after 2 hrs by ELISA; type: functional, organism-based
Method in brief: (§2)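 BALB/c mice were dosed with 1 mg·kg−1 i.p. 1 h before LPS 10 mg·kg−1 i.p. Serum was taken 2 h later, and TNF-α, IL-6 and IL-10 were measured by sandwich ELISA. Means ± SEM.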

Mus musculus [3] = assay: Antiinflammatory activity in Balb/c mouse model of LPS-induced endotoxemia assessed as reduction in infiltration of immune cells at 1 mg/kg, ip pretreated for 1 hr followed by LPS-challenge measured after 12 hrs by hematoxylin and eosin staining based microscopic analysis; type: functional, organism-based
Method in brief: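 Dosing was 1 mg·kg−1 i.p. 1 h before LPS 10 mg·kg−1 i.p. in BALB/c mice. At 12 h lungs were perfused and formalin-fixed, then paraffin-embedded. 5 μm sections were H&E-stained and imaged by microscope. Representative of three independent experiments.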

Mus musculus [4] = assay: Antiseptic activity in Balb/c mouse model of Escherichia coli K1 infection-induced sepsis assessed as increase in survival rate at 1 mg/kg, ip pretreated for 1 hr followed by Escherichia coli K1 infection measured over 72 hrs relative to control; type: functional
Method in brief: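 BALB/c mice dosed i.p. 1 h before i.p. E. coli K1 strain RS218 (O18:K1:H7) challenge, 1 × 10^7 CFU per mouse, diluted in LB broth; n = 10; survival monitored over 72 h.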

Mus musculus [5] = assay: Antiinflammatory activity in Balb/c mouse model of LPS-induced endotoxemia assessed as reduction in serum IL6 level at 1 mg/kg, ip pretreated for 1 hr followed by LPS-challenge measured after 2 hrs by ELISA; type: functional, organism-based; method in brief: as §2
Mus musculus [6] = assay: Antiinflammatory activity in Balb/c mouse model of LPS-induced endotoxemia assessed as reduction in IL6 level in lungs at 1 mg/kg, ip pretreated for 1 hr followed by LPS-challenge measured after 12 hrs by ELISA; type: functional, organism-based
Method in brief: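 BALB/c mice got 1 mg·kg−1 i.p. 1 h before i.p. LPS 10 mg·kg−1. After 12 h, TNF-α and IL-6 in lung lysates were measured by sandwich ELISA. Means ± SEM.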

Mus musculus [7] = assay: Antiseptic activity in Balb/c mouse model of Escherichia coli K1 infection-induced sepsis assessed as reduction in bacterial count in kidneys at 1 mg/kg, ip pretreated for 1 hr followed by Escherichia coli K1 infection measured after 12 hrs; type: functional, organism-based; method in brief: as §1
[8] = biological target: T1, Toll-like receptor 4 (Mus musculus) (UniProt Q9QUK6); assay: Inhibition of LPS-induced TLR4 activation in C57BL/6 mouse BMDC assessed as reduction in JNK1 phosphorylation at 25 uM pretreated for 30 mins followed by LPS-challenge measured after 15 to 90 mins by Western blot analysis; type: cell-based
T1 sequence (whole entry): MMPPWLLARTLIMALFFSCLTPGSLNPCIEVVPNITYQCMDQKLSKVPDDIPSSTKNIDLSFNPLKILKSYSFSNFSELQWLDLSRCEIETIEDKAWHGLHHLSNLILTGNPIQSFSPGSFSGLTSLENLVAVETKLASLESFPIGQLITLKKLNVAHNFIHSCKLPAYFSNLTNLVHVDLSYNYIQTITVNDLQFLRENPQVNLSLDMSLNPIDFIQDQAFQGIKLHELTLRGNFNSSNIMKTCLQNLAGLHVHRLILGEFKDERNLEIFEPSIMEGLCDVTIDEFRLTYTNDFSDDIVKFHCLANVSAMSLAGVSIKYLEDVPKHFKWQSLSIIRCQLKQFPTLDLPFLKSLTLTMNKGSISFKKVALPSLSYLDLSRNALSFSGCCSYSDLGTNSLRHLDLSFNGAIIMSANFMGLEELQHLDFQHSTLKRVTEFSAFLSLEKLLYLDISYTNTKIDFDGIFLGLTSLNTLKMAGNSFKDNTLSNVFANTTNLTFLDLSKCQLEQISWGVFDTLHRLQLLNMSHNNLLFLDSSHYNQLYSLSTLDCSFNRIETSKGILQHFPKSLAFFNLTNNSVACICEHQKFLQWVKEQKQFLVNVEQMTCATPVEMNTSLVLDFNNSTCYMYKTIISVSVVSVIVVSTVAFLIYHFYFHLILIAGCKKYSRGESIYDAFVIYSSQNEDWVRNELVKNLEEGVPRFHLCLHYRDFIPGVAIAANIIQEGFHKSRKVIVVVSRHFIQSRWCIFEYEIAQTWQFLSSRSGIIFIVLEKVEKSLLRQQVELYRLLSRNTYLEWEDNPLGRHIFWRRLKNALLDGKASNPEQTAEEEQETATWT
Method in brief: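 BMDCs were pretreated 30 min with 25 μM compound, then stimulated with LPS 50 ng·mL−1 for the indicated times. Lysates (25 μg protein) were run on 10% SDS-PAGE and immunoblotted for phospho/total ERK, JNK, p38 and Akt, plus COX-2, IκBα and α-tubulin, with ECL detection. Representative of three experiments.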

BMDC [9] = assay: Inhibition of LPS-induced immune response in C57BL/6 mouse BMDC assessed as reduction in TNFalpha secretion at 25 uM treated 6 hrs post LPS-challenge measured after 30 mins by ELISA; type: functional, cell-based
Method in brief: (§3)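 Bone marrow DCs from 6-week-old female C57BL/6 mice, RBC-lysed, cultured in RPMI-1640/10% FBS with 10 ng/mL rmGM-CSF, 37 °C, 5% CO2. Cells given LPS 50 ng/mL for 6 h, then 25 μM compound added for 30, 60, 90 or 120 min. Supernatant TNF-α, IL-6, IL-10, IL-12p70 measured by sandwich ELISA. Mean ± SEM, compared with LPS-only DCs.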

BMDC [10] = assay: Inhibition of Escherichia coli K1 infection-induced immune response in C57BL/6 mouse BMDC assessed as reduction in IL-6 secretion at 25 uM pretreated for 60 to 120 mins followed by Escherichia coli K1 infection for 6 hrs by ELISA; type: functional, cell-based
Method in brief: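 BMDCs from C57BL/6 mice were given 25 μM compound and E. coli K1, […]. Timing was: compound 30 min before a 6 h infection; cotreatment for 6 h; or compound for 30–120 min with 6 h infection. Supernatant cytokines (TNF-α, IL-6, IL-10, IL-12p70) were measured by ELISA. At least three experiments in triplicate.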

BMDC [11] = assay: Inhibition of LPS-induced immune response in C57BL/6 mouse BMDC assessed as reduction in TNFalpha secretion at 25 uM treated 6 hrs post LPS-challenge measured after 60 to 120 mins by ELISA; type: functional, cell-based; method in brief: as §3

## COc1ccc(-c2oc3cc(O)cc(O)c3c(=O)c2O)cc1O [TAMARIXETIN]
Mus musculus [1]
  Activity: Active
Mus musculus [2]
  Activity: Active
Mus musculus [3]
  Activity: Active
Mus musculus [4]
  Activity: 80%
Mus musculus [5]
  Activity: Active
Mus musculus [6]
  Activity: Active
Mus musculus [7]
  Activity: Active
[8]
  inhibition: Active
BMDC [9]
  inhibition: Active
BMDC [10]
  inhibition: inactive
BMDC [11]
  inhibition: inactive
